# Results from ChEMBL document CHEMBL3351887, “'Click' assembly of glycoclusters and discovery of a trehalose analogue that retards Aβ40 aggregation and inhibits Aβ40-induced neurotoxicity” (Bioorg Med Chem Lett, 2014).
# Assays:
# [1] = target: Amyloid-beta precursor protein (Homo sapiens) (UniProt P05067); test: Inhibition of amyloid beta-40 aggregation (unknown origin) assessed as extension of lag phase of Abeta40 aggregation at 100 uM by ThT fluorescence assay; design: scale not given: the % may be the effect or the level left
# Chain of Amyloid-beta precursor protein (Homo sapiens) (P05067 whole entry): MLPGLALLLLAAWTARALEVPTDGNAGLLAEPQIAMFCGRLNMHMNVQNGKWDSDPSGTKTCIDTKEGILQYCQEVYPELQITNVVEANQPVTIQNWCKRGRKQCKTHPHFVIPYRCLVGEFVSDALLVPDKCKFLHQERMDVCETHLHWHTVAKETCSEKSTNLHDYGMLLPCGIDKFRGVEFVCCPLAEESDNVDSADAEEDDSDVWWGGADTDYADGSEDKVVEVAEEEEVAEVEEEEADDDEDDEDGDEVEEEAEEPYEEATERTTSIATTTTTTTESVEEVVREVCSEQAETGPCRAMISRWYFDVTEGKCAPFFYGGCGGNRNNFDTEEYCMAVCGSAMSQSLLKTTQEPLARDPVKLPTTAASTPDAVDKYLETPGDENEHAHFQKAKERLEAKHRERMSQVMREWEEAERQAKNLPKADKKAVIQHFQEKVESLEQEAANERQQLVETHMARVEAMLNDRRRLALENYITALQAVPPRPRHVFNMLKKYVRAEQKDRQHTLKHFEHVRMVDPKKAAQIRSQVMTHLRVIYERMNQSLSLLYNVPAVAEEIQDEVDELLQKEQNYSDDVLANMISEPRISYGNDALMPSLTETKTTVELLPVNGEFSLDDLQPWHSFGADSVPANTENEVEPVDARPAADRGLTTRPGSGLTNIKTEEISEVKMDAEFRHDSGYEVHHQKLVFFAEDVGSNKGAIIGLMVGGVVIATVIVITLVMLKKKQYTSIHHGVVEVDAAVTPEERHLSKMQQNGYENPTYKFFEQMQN
# How it was run: (§1)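 Monomer-rich Aβ40 (35 µM, supernatant after NaOH dissolution, sonication and ultracentrifugation) was incubated with 10 nM–100 µM compound in 20 mM phosphate buffer pH 7.4 (I 0.15 M), with 20 µM ThT and 0.007% NaN3, quiescent at 37 °C. Fluorescence (ex 440, em 480 nm) was read every 5 min. Lag time came from an empirical sigmoidal nonlinear-regression fit; mean ± SE of four independent experiments.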
# [2] = target: Amyloid-beta precursor protein (Homo sapiens) (UniProt P05067); test: Inhibition of amyloid beta-40 aggregation (unknown origin) assessed as extension of lag phase of Abeta40 aggregation by ThT fluorescence assay; how it was run: as §1
Activity [1],inhibition [2],SMILES
28%,Dose-dependent effect,OC[C@H]1O[C@@H](O[C@H]2[C@H](O)[C@@H](O)[C@H](n3cc(COCC(COCc4cn([C@@H]5O[C@H](CO)[C@@H](O[C@@H]6O[C@H](CO)[C@H](O)[C@H](O)[C@H]6O)[C@H](O)[C@H]5O)nn4)(COCc4cn([C@@H]5O[C@H](CO)[C@@H](O[C@@H]6O[C@H](CO)[C@H](O)[C@H](O)[C@H]6O)[C@H](O)[C@H]5O)nn4)COCC(COCc4cn([C@@H]5O[C@H](CO)[C@@H](O[C@@H]6O[C@H](CO)[C@H](O)[C@H](O)[C@H]6O)[C@H](O)[C@H]5O)nn4)(COCc4cn([C@@H]5O[C@H](CO)[C@@H](O[C@@H]6O[C@H](CO)[C@H](O)[C@H](O)[C@H]6O)[C@H](O)[C@H]5O)nn4)COCc4cn([C@@H]5O[C@H](CO)[C@@H](O[C@@H]6O[C@H](CO)[C@H](O)[C@H](O)[C@H]6O)[C@H](O)[C@H]5O)nn4)nn3)O[C@@H]2CO)[C@H](O)[C@@H](O)[C@H]1O
28%,Dose-dependent effect,OC[C@H]1O[C@@H](n2cc(COCC(COCc3cn([C@@H]4O[C@H](CO)[C@H](O)[C@H](O)[C@H]4O)nn3)(COCc3cn([C@@H]4O[C@H](CO)[C@H](O)[C@H](O)[C@H]4O)nn3)COCC(COCc3cn([C@@H]4O[C@H](CO)[C@H](O)[C@H](O)[C@H]4O)nn3)(COCc3cn([C@@H]4O[C@H](CO)[C@H](O)[C@H](O)[C@H]4O)nn3)COCc3cn([C@@H]4O[C@H](CO)[C@H](O)[C@H](O)[C@H]4O)nn3)nn2)[C@H](O)[C@@H](O)[C@H]1O
